In ChEMBL document CHEMBL1122039, “Design of more potent and selective antagonists of the antidiuretic responses to arginine-vasopressin devoid of antidiuretic agonism” (J Med Chem, 1982):
Numbered stars: 1 amine (or outer) side, 2 acyl side, 3 side chain; on linkers, the order of the positions; unused ones are H or OH. Bridge positions count the residues as written; N and C are the ends. Peptide text beside a SMILES is read from it. X1 = O=C(CC1(S[*:2])CCCCC1)[*:1]

Legend:
Rattus norvegicus [1] = species: Rattus norvegicus; assay: Effective dose required for anti-vasopressor activity in phenoxybenzamine-treated rats under urethane anesthesia; type: functional
Outline: (§1)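 Intravenous vasopressor assay in phenoxybenzamine-treated rats under urethane anesthesia, with the USP posterior pituitary standard as agonist. Antagonist given at a high and a low dose.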

Rattus norvegicus [2] = species: Rattus norvegicus; assay: Antivasopressor activity in rats.; type: functional, organism-based; conditions: read-out: pA2 (converted); outline: as §1
Rattus norvegicus [3] = species: Rattus norvegicus; assay: Effective dose required for antiantidiuretic activity in rats.; type: functional, Urine
Outline: (§2)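 Antidiuretic assay in rats under ethanol anesthesia. Antagonist given at two doses, a high and a low one. The USP posterior pituitary standard was injected 20 min later, or 10 min later for non-agonist analogues.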

Rattus norvegicus [4] = assay: In vivo anti-oxytocic activity in rat uterus; type: functional, organism-based; conditions: read-out: pA2 (converted)
Rattus norvegicus [5] = species: Rattus norvegicus; assay: Antiantidiuretic activity in rats.; type: functional, organism-based; conditions: Urine, read-out: pA2 (converted); outline: as §2
Rattus norvegicus [6] = species: Rattus norvegicus; assay: In vitro anti-oxytocic activity in rat uterus (no Mg2+); type: functional; conditions: read-out: pA2 (converted)
Rattus norvegicus [7] = species: Rattus norvegicus; assay: Effective dose required for anti-oxytocic activity in rat uterus; type: functional
Rattus norvegicus [8] = species: Rattus norvegicus; assay: In vitro anti-oxytocic activity in rat uterus (0.5 mM Mg2+); type: functional; conditions: read-out: pA2 (converted)
[9] = ED ratio (anti-oxytocic ED/antiantidiuretic ED) of the compound; type: functional, Urine
[10] = Selectivity ratio for antioxyticic potency to antidiuretic potency; type: functional, Urine
[11] = ED ratio (anti-vasopressor ED/antiantidiuretic ED) of the compound; type: functional, Urine
[12] = Selectivity ratio for anti-vasopressor potency to antidiuretic potency; type: functional, Urine

Row | SMILES | Effective dose (Rattus norvegicus [1]) [nM/kg] | Kb (Rattus norvegicus [2]) [nM] | Effective dose (Rattus norvegicus [3]) [nM/kg] | Kb (Rattus norvegicus [4]) [nM] | Kb (Rattus norvegicus [5]) [nM] | Kb (Rattus norvegicus [6]) [nM] | Effective dose (Rattus norvegicus [7]) [nM/kg] | Kb (Rattus norvegicus [8]) [nM] | ED ratio [9] | Selectivity [10] | ED ratio [11] | Selectivity [12]
1 | CC[C@@H](C)[C@H]1NC(=O)CC2(CCCCC2)SSC[C@@H](C(=O)N2CCC[C@H]2C(=O)N[C@@H](CCCN=C(N)N)C(=O)NCC(N)=O)NC(=O)[C@H](CC(N)=O)NC(=O)[C@H](C(C)C)NC(=O)[C@H](Cc2ccccc2)NC1=O | 8.2 | 115 | 0.7 | 617 | 10.5 | 10.5 | 44 | – | – | – | – | –
2 | CC(C)[C@@H]1NC(=O)[C@H](Cc2ccccc2)NC(=O)CNC(=O)CC2(CCCCC2)SSC[C@@H](C(=O)N2CCC[C@H]2C(=O)N[C@@H](CCCN=C(N)N)C(=O)NCC(N)=O)NC(=O)[C@H](CC(N)=O)NC1=O (GFVNCPRG-NH2; linker N-5 via X1) | – | – | – | – | – | 2880 | – | > 20000 | – | – | – | –
3 | CC(C)[C@@H]1NC(=O)[C@H](Cc2ccccc2)NC(=O)[C@@H](C)NC(=O)CC2(CCCCC2)SSC[C@@H](C(=O)N2CCC[C@H]2C(=O)N[C@@H](CCCN=C(N)N)C(=O)NCC(N)=O)NC(=O)[C@H](CC(N)=O)NC1=O | 177 | 1620 | – | – | – | 692 | – | 9770 | – | – | – | –
4 | CC(C)[C@@H]1NC(=O)[C@H](Cc2ccccc2)NC(=O)[C@H](Cc2ccc(O)cc2)NC(=O)CC2(CCCCC2)SSC[C@@H](C(=O)N2CCC[C@H]2C(=O)N[C@@H](CCCN=C(N)N)C(=O)NCC(N)=O)NC(=O)[C@H](CC(N)=O)NC1=O | – | 10.7 | – | 339 | – | 45.7 | 26 | 49 | – | – | – | –
5 | CC(C)C[C@H]1NC(=O)CC2(CCCCC2)SSC[C@@H](C(=O)N2CCC[C@H]2C(=O)N[C@@H](CCCN=C(N)N)C(=O)NCC(N)=O)NC(=O)[C@H](CC(N)=O)NC(=O)[C@H](C(C)C)NC(=O)[C@H](Cc2ccccc2)NC1=O | 26 | 355 | 1.2 | 891 | 16.2 | 47.9 | 61 | 41.7 | 51 | 16 | 22 | 170
6 | CC(C)[C@@H]1NC(=O)[C@H](Cc2ccccc2)NC(=O)[C@@H](C(C)C)NC(=O)CC2(CCCCC2)SSC[C@@H](C(=O)N2CCC[C@H]2C(=O)N[C@@H](CCCN=C(N)N)C(=O)NCC(N)=O)NC(=O)[C@H](CC(N)=O)NC1=O | 27 | 389 | 2.3 | 3240 | 33.1 | 12.6 | 220 | 129 | 96 | 31 | 12 | 92
7 | CC(C)[C@@H]1NC(=O)[C@H](Cc2ccccc2)NC(=O)[C@@H](CCCN=C(N)N)NC(=O)CC2(CCCCC2)SSC[C@@H](C(=O)N2CCC[C@H]2C(=O)N[C@@H](CCCN=C(N)N)C(=O)NCC(N)=O)NC(=O)[C@H](CC(N)=O)NC1=O | ~260 | 3980 | >90 | – | > 1260 | > 10000 | – | – | – | – | – | –
8 | CC(C)[C@@H]1NC(=O)[C@H](Cc2ccccc2)NC(=O)[C@@H](Cc2ccc(O)cc2)NC(=O)CC2(CCCCC2)SSC[C@@H](C(=O)N2CCC[C@H]2C(=O)N[C@@H](CCCN=C(N)N)C(=O)NCC(N)=O)NC(=O)[C@H](CC(N)=O)NC1=O | – | 3.89 | – | 97.7 | 30.9 | 7.76 | 6.9 | 16.6 | 3.1 | 1 | 0.13 | 1
9 | CC(C)[C@@H]1NC(=O)[C@H](Cc2ccccc2)NC(=O)[C@@H](Cc2ccc(O)cc2)NC(=O)CC2(CCCCC2)SSC[C@@H](C(=O)N2CCC[C@H]2C(=O)N[C@H](CCCN=C(N)N)C(=O)NCC(N)=O)NC(=O)[C@H](CC(N)=O)NC1=O | 0.6 | 8.91 | 6.3 | 117 | 93.3 | 10.2 | 8.1 | 16.6 | – | – | – | –
10 | CC(C)[C@@H]1NC(=O)[C@H](Cc2ccccc2)NC(=O)[C@@H](Cc2ccccc2)NC(=O)CC2(CCCCC2)SSC[C@@H](C(=O)N2CCC[C@H]2C(=O)N[C@@H](CCCN=C(N)N)C(=O)NCC(N)=O)NC(=O)[C@H](CC(N)=O)NC1=O | 0.58 | 8.71 | 0.67 | 120 | 8.51 | – | 8.9 | – | – | – | – | –
